Data set [1] addresses Cruzipain (Trypanosoma cruzi) (UniProt P25779). The data set can be described thus: Inhibition of recombinant Trypanosoma cruzi cruzain at 25 uM preincubated for 10 mins followed by substrate addition measured after 10 mins relative to control. In a few lines: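 Recombinant cruzain activated in 0.1 M acetate buffer pH 5.5 with 5.5 mM DTT, adjusted to 0.1 μM. Enzyme in phosphate buffer with 0.01% Triton. Preincubated with compound 10 min at 35 °C, then fluorogenic substrate added for 10 min. Inhibition % = 100 − (A1/A × 100) against cruzain plus substrate RFU. Triplicate; E-64c as standard.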

For data set [2], the system named is Trypanosoma cruzi. In words: Antitrypanosomal activity against trypomastigote stage of Trypanosoma cruzi Y assessed as living parasites level after 24 hrs by Neubauer chamber analysis. It is filed as functional, organism-based. An outline of the steps:
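Y trypomastigotes from LLC-MK2 culture supernatants, 4 × 10^5 per well. Five concentrations, 0.24–20 μM, from DMSO stocks diluted in medium. Incubated 24 h at 37 °C, 5% CO2. Live parasites counted and compared with untreated culture. Run in triplicate, at least three independent experiments. IC50 as mean ± SD.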

The subject of data set [3] is Trypanosoma cruzi. The data set can be described thus: Antitrypanosomal activity against blood stage trypomastigote form of Trypanosoma cruzi Y infected in BALB/c mouse assessed as reduction of mortality at 100 mg/kg, po qd administered for 5 days measured for 30 days. In kind it is functional, organism-based. More on the design: dose 100 mg/kg. In a few lines: (§1)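 Female BALB/c mice, 6–8 weeks, infected ip with 10^4 bloodstream Y trypomastigotes, six per group. From day 5, oral dosing once daily for five days, vehicle saline with 20% DMSO; untreated infected group got vehicle. Motile parasites counted in 5 μL tail-vein fresh blood. Survival checked daily to day 30. Means ± SEM.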

The test system of data set [4] is Trypanosoma cruzi. In words: Antitrypanosomal activity against blood stage trypomastigote form of Trypanosoma cruzi Y infected in BALB/c mouse assessed as reduction of blood parasitemia at 100 mg/kg, po qd administered for 5 days relative to control. In kind it is functional. More on the design: scale not given: the % may be the effect or the level left. In a few lines:
as §1

Data set [5] relates to Trypanosoma cruzi. The data set can be described thus: Antitrypanosomal activity against trypomastigote stage of Trypanosoma cruzi Y infected in BALB/c mouse peritoneal macrophages assessed as inhibition of host cell invasion at 10 uM after 2 hrs by hematoxylin/eosin staining-based optical microscopic analysis. It is filed as functional, organism-based. An outline of the steps: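 Macrophages at 1 × 10^5 per well on coverslips in RPMI + 10% FBS for 24 h. Infected with trypomastigotes at 100 per macrophage and treated at 10 μM, with amphotericin B 10 μM as reference. Incubated 2 h at 37 °C, washed, then 2 h more in medium. Fixed in absolute alcohol. Percentage of infected macrophages counted after H&E.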

The subject of data set [6] is Mus musculus. The data set can be described thus: Toxicity in BALB/c mouse infected with blood stage trypomastigote form of Trypanosoma cruzi Y at 100 mg/kg, po qd administered for 5 days measured during compound treatment. It is filed as organism-based. The settings on record: in vivo, 120 h. More on the design: dose 100 mg/kg, route oral. In a few lines: as §1
A short description of data set [7]: Cytotoxicity against BALB/c mouse peritoneal macrophages after 72 hrs by AlamarBlue assay. In kind it is cell-based, Peritoneal macrophage cell. The settings on record: read-out: LC50. In a few lines:
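Peritoneal exudate macrophages from BALB/c mice, 1 × 10^5 cells/well in phenol-red-free RPMI-1640 with 10% FBS and 50 μg/mL gentamycin, pre-incubated 24 h at 37 °C, 5% CO2. Compounds from DMSO stocks diluted in medium, five concentrations 0.24–20 μM in triplicate, 72 h. AlamarBlue added over 10 h, read at 570/600 nm. LC50 from three independent experiments, mean ± SD.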
A general note: Alamar Blue is a resazurin reagent that responds to reducing activity.

In data set [8] the test system is Trypanosoma cruzi. The data set can be described thus: Antitrypanosomal activity against amastigote stage of Trypanosoma cruzi Y in BALB/c mouse peritoneal macrophages assessed as reduction of number of intracellular parasites per 100 cells after 4 days by hematoxylin/eosin staining-based optical microscopic analysis. In kind it is functional, organism-based. The settings on record: 96 h. In a few lines: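 Macrophages plated 2 × 10^5 per well on coverslips in RPMI + 10% FBS for 24 h, infected with trypomastigotes at 10 parasites per macrophage for 2 h, then washed. Compounds at five concentrations, 0.12–10 μM, in triplicate for 6 h. Medium replaced, 4 days further culture. Coverslips fixed in absolute alcohol. IC50 taken as concentration halving amastigotes per 100 macrophages; mean ± SD of three independent experiments.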

Six compounds from ChEMBL document CHEMBL3286352, “Dimeric flavonoids from Arrabidaea brachypoda and assessment of their anti-Trypanosoma cruzi activity” (J Nat Prod, 2014) can be followed below.

Calls of active or inactive are those of the source. No cut-off for these calls is given here. A value given as a limit tells only on which side of the number the result lay.

The term inhibition denotes the percentage by which the read-out fell short of the control. The term IC50 denotes the midpoint of a concentration-inhibition curve.

Chain of Cruzipain (Trypanosoma cruzi) (P25779 123-467 limits assumed): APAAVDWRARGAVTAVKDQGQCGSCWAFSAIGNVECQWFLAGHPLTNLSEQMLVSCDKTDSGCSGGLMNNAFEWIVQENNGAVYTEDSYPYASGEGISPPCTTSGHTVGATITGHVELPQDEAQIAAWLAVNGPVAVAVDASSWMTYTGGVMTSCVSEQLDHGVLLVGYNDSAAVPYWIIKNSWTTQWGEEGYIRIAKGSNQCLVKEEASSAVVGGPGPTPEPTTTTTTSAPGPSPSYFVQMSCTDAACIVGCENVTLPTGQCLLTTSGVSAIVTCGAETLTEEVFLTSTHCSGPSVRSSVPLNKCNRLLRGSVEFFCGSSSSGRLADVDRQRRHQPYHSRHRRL

Regarding `CC(C)CCNC(=O)[C@H](CC(C)C)NC(=O)[C@H]1O[C@@H]1C(=O)O`, the inhibition in data set [1] stood at 100%.

For the compound `COc1ccc(/C=C/[C@@H]2c3c(OC)cc(O)cc3O[C@H]3c4c(OC)cc(O)cc4O[C@H](c4ccccc4)[C@@H]23)cc1`, the IC50 amounted to 5.3 µM in data set [2] and 6 µM in data set [8]. Besides, the outcome in data set [3] was Active. In addition, the inhibition in data set [1] amounted to 0%. For the same compound, the results for the Activity in data set [4] and in data set [6] were 92% and “Non-toxic”, respectively. Besides, the inhibition entry in data set [5] is “Active”. Further, the CC50 at 72 h in data set [7] came out at 15.6 µM.

For `O=C(Cn1ccnc1[N+](=O)[O-])NCc1ccccc1` [BENZNIDAZOLE], the IC50 in data set [2] was found to be 11.3 µM. Further, the Activity in data set [4] is listed as 99%. Besides, the inhibition result in data set [5] is “Active”. Further, the CC50 at 72 h in data set [7] is above 20 µM.

As for `CN(C)c1ccc(C(=C2C=CC(=[N+](C)C)C=C2)c2ccc(N(C)C)cc2)cc1` [GENTIAN VIOLET], in data set [7], the CC50 at 72 h turned out to be 0.48 µM.

Regarding `COc1cc(O)cc2c1[C@@H](/C=C/c1ccc(O)cc1)[C@@H]1[C@@H](c3ccccc3)Oc3cc(O)cc(OC)c3[C@@H]1O2`, the IC50 in data set [2] and in data set [8] was above 20 µM throughout. Besides, in data set [1], the inhibition amounted to 0%. Besides, the CC50 at 72 h in data set [7] was above 20 µM.

On to `COc1cc(O)cc2c1[C@@H](/C=C/c1ccccc1)[C@@H]1[C@@H](c3ccccc3)Oc3cc(O)cc(OC)c3[C@@H]1O2`, for which the concentration for half-maximal inhibition (IC50) in data set [2] stood at 6.6 µM; in data set [8], 6.8 µM. Further, in data set [1], the inhibition stood at 0%. In addition, the inhibition result in data set [5] is “Active”. In addition, the CC50 at 72 h in data set [7] stood at 17.3 µM.
